Ins promoter up: MIN6 insulin promoter up-regulation. MIN6 insulin promoter-GFP reporter, high-content imaging; active compounds read high. z-score at 5 µM. 0.3% of 190,000 active. AID 1625;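 active = z-score above 3 at 5 µM with at least 500 cells counted in the well; inconclusive = wells under 500 cells, flagged as cytotoxic or low count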
Dynein cargo inh: blocks dynein driven cargo transport along microtubules; 3617.4 mouse cells, GR-EGFP nuclear translocation imaging; test concentration mostly 20 µM; stimulated with dexamethasone, 1 µM; active compounds read low; z-score, hits read low; 0.47% of 220,000 active;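 active = plate z-score of nuclear minus cytoplasmic receptor signal below a set negative limit, without overly bright fluorescence or cell loss, cut at about -3.5 in these data, passing the limit was not always enough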;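 also: z-score of nuclear minus cytoplasmic ring GR-EGFP intensity difference per well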
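Buffer or medium: tet-free medium with charcoal-stripped serum / Also added: dexamethasone agonist, 1.0 µM final, for 30 min / Timing: induction 48 h, compound 1 h, agonist 30 min / Measured by: high-content fluorescence imaging after fixation / Read-out: nuclear-to-cytoplasmic GR-EGFP distribution per well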
MT stabilize HCS: microtubule stabilizers in HeLa cells; AID 2205; HeLa tubulin immunostaining HCS, 24 h; share of cells brighter than vehicle mean+2SD; 0.83% of 200,000 active; % tubulin-high responders, % at 10 µM;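 active = plate Z-score above 3 for both tubulin-high and condensed-nucleus cell shares, with cell loss under 80%, at 10 µM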;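 also: anti alpha tubulin signal scored within the nucleus-defined area of each cell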
Autophagy mod: modulators of autophagy. MEF GFP-LC3 puncta imaging; test concentration mostly 10 µM. calls only at 10 µM (by protocol). 0.98% of 190,000 active;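 active = percentage of spot-positive cells more than 3 SD above its plate mean, without a fluorescence outlier flag or 80% toxicity; inconclusive = no clear call, values can overlap the other calls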;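 also: spot-positive cell cutoff set from DMSO-treated cells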
bCat nuc transl: modulators of beta-catenin nuclear translocation; HeLa beta-catenin nuclear translocation, immunofluorescence imaging; nuclear translocation activity, % at 5 µM; 0.3% of 190,000 active; AID 1665;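 active = nuclear translocation activity above 50% at 5 µM, with a well cell count of 50 or more; inconclusive = wells under 50 cells across six images, flagged as toxic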;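 also: per-cell ratio of nuclear to cytoplasmic median beta-catenin stain intensity; plate controls were DMSO negative control for no effect and GSK-3 inhibitor IX positive control for full effect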
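Test system: human HeLa cells, native beta-catenin. Compound dosing: 5 µM primary single dose, 0.1% DMSO, 0.02–20 µM confirmation series. Incubation: compound exposure 24 h at 37°C. Detection: beta-catenin immunostaining with DAPI counterstain, 20x imaging, 6 fields/well. Read-out basis: Nuclear/cytoplasmic beta-catenin signal ratio, % activation.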
The depositor's hits bear a star; i = inactive; ? = inconclusive; nt = no result given; + = active, no number. Rows were chosen to be rich in hits. Some 2.3% of all compounds tested hit in one or more screens of this group.

SMILES	Ins promoter up	Dynein cargo inh	MT stabilize HCS	Autophagy mod	bCat nuc transl
Fc1ccc(-c2cn3cc(C(F)(F)F)cc(Cl)c3n2)cc1	-0.23	-0.6	2	i	5
CCOC(=O)N/N=C(\C)c1ccc(-n2cnnn2)cc1	-0.1	0.65	2	i	-1
O=C(NC1CCCCC1)N1CCN(Cc2ccco2)CC1	-0.42	-0.23	3	i	-1
COc1ccc(OC)c(N=c2ssnc2Cl)c1	-0.22	-4.7*	4	i	0
CCOC(=O)NC1=NCC(C)S1 (centres undefined)	-0.28	1.6	nt	nt	-2
O=C(NCc1ccccc1)Nc1cccn(Cc2ccccc2Cl)c1=O	0.06	0.065	3	i	-1
ClCC1=Nc2cccc3cccc(c23)N1	-0.36	0.45	nt	nt	0
Cc1ccc(O)c(NC(=S)NC(=O)/C=C/c2ccco2)c1	0.35	-0.84	31	i	0
COc1cc(C(=O)NC(=S)Nc2cccc(-c3cc4ccccc4oc3=O)c2)cc(OC)c1OC	-0.98	-0.61	2	i	4
CCOC(=O)C1(CCCc2ccccc2)CCN(C(=O)c2ccoc2)CC1	0.53	-0.48	3	i	1
CCCOc1c(OC)cccc1C1CC(=O)Nc2cc3c(cc21)OCCO3 (centres undefined)	nt	0.48	51*	i	nt
COc1cc(/C=C/C(=O)NCc2nc3ccccc3[nH]2)cc(OC)c1OC	-0.22	-0.26	nt	nt	-1
COC(=O)c1cn(CCOc2ccccc2)c2ccccc12	0.63	-0.57	6	+	1
CCn1c(SCC(=O)N/N=C/c2c[nH]c3ccccc23)nnc1-c1ccc(Cl)cc1	0.25	0.26	12*	i	35
Cc1c(Cc2ccc3c(c2)OCO3)sc(NC(=O)c2ccccc2)c1C(N)=O	-0.04	-0.84	6	i	0
C=CCn1c(=NC(=O)c2cc(-c3cccs3)nc3ccccc23)sc2cc(S(N)(=O)=O)ccc21	9*	-0.19	3	i	0
Cc1ccc(S(=O)(=O)C(C#N)c2nc3ccccc3nc2N2CCC(C)CC2)cc1 (centres undefined)	3.8*	0.51	3	i	-2
CN(CCCC[C@H](CNCc1ccc(-c2ccccc2)cc1)N1C[C@H](c2ccccc2)N(CCc2ccc(Cl)c(Cl)c2)C(=O)C1=O)Cc1ccc(-c2ccccc2)cc1	0.6	1.4	nt	nt	0
COc1cc(NC(=S)NCCN2CCOCC2)cc(OC)c1	-0.67	2.2	5	+	-1
CCCOc1cc(N(CC)CC)ccc1/C=C(/C#N)c1nc2ccc(C)cc2[nH]1	nt	-0.17	2	+	-1
CCCS(=O)(=O)N1CCC(C(=O)N2CCOCC2)CC1	4*	1.8	3	i	0
O=C(C1=C[C@H](C2CC2)C[C@H](OCCCCO)O1)N1CCN(Cc2ccccc2)CC1	3.7*	0.41	2	i	-1
Cc1cc(NC(=S)Nc2cccc3ccccc23)n[nH]1	-0.67	-0.88	2	i	1
COc1ccc(/C=N/Nc2cc(N3CCCC3)nc(N3CCCC3)n2)cc1	-0.9	-0.7	2	+	0
CCOC(=O)c1cc(C#N)c(N2CCN(c3ccccn3)CC2)nc1-c1ccccc1	-1.5	0.065	4	i	6
SMILES	Ins promoter up	Dynein cargo inh	MT stabilize HCS	Autophagy mod	bCat nuc transl
Clc1cccc(-c2cc3nc4c(c(N5CCNCC5)n3n2)CCCC4)c1	nt	-2.8	7	+	4
COc1cc(-c2nc(CN3CCCCC3CCNC(C)=O)c(C)o2)ccc1F (centres undefined)	0.07	0.53	nt	nt	-1
COc1ccc(-c2c(-c3ccc(O)cc3O)n[nH]c2C)cc1OC	0.42	-0.43	35*	i	nt
COc1ccc(C=C2c3ccccc3C(=O)c3ccccc32)c(OC)c1	?	-0.61	nt	nt	82*
CN1CC=C2C(C#N)=C(N)C(C#N)(C#N)[C@H](c3ccoc3)[C@H]2C1	nt	8.1	2	+	nt
Cc1cc2cc(CN(CC3CCCO3)C(=S)Nc3ccccc3)c(=O)[nH]c2cc1C (centres undefined)	?	0.33	14*	i	23
COc1cc(C(=O)Nc2ccc3c(c2)CCN3C(C)=O)cc(OC)c1OC	0.27	-0.25	22*	i	0
Cc1ccc(-c2csc(NC(=S)NC(=O)/C=C/c3ccco3)n2)cc1	0.25	-0.42	32*	i	31
COc1ccc(OC)c(N=c2oc3cc(O)ccc3cc2C(N)=O)c1	0.12	-0.56	5	i	0
CC1(C)Cc2c(c(-c3ccccc3Cl)[nH]c(=O)c2C#N)CO1	nt	0.049	4	i	0
CCOC(=O)c1cc2c(N)c(C(=O)c3cc(C#N)c(SC)nc3C)sc2nc1C	-0.09	-0.54	21	+	-1
CC(C)c1ccc(N)c(S(=O)(=O)O)c1	-0.85	0.29	nt	nt	1
O=C(O)C1CCN(c2ccccc2[N+](=O)[O-])CC1	0.13	0.66	6	i	-1
COc1ccc(OC)c(Nc2cc(C)nc3nc(C)nn23)c1	-0.65	-0.55	16*	i	8
COc1ccc(Cl)c(N2CCN(CCCNC(=O)Nc3ccc(C)cc3)CC2)c1	-1.1	0.64	4	+	-1
O=C(CCc1nnc(-c2ccsc2)o1)N1CCc2c(Cl)cccc2C1	nt	-0.36	3	i	-2
O=C1C=C(Nc2ccc(Cl)cc2)CC(c2ccccc2)C1 (centres undefined)	-0.14	-1.4	14*	i	126*
CC(=O)N1CC=C2C(C#N)=C(N)C(C#N)(C#N)[C@H](c3ccoc3)[C@H]2C1	0.97	-0.64	2	i	2
CCOC(=O)c1sc(NC(=O)CSc2nc3c(cc2C#N)CCC3)c(C#N)c1C	nt	0.82	3	i	nt
O=C(NCC1CCCO1)c1cc(S(=O)(=O)N2CCCC2)c(Cl)cc1Cl (centres undefined)	0.08	0.8	2	i	0
COCCCN(CC(=O)Nc1ccc(N2CCOCC2)cc1)S(=O)(=O)c1ccc(Cl)cc1	-0.37	-0.91	10	i	-4
Cc1ccc(CNC(=O)CO/N=C/c2ccc(C(C)(C)C)cc2)cc1	-0.67	0.027	1	i	2
CCOc1cc(C(=O)N/N=C/C(Br)=C/c2ccccc2)cc(OCC)c1OCC	-0.19	0.12	9.1*	i	nt
COc1ccc(Cn2c3ccc(OC)cc3c3nc4ccccc4nc32)cc1	0.6	0.59	8	+	-1
Cc1ccc(SCC(=O)Nc2cc([N+](=O)[O-])ccc2O)cc1	-0.15	-0.41	3	i	2
SMILES	Ins promoter up	Dynein cargo inh	MT stabilize HCS	Autophagy mod	bCat nuc transl
CCN1C=C(C(=O)OC)C(c2cccc(OC)c2OC)C(C(=O)OC)=C1	-0.19	0.11	3	i	5
CC(C)Cn1c(C(C)C)nc([N+](=O)[O-])c1Sc1ccc(Cl)cn1	nt	-0.013	6	i	nt
COc1ccc2nc(SCC(=O)Nc3ccc(S(=O)(=O)N4CCCC4)cc3)c(C#N)cc2c1	3.5*	-0.13	3	i	-2
Cc1nn(-c2ccccc2)c(C)c1/C=N/NC(=O)c1cc(-c2ccc(Cl)s2)[nH]n1	-0.03	1.2	16*	i	119*
CCOc1cc(CNc2ccc(N3CCCC3)cc2)cc(Cl)c1OC	0.82	0.32	6	i	4
CCOC(=O)c1ccc(N/C=C\C(=O)c2cccc(OC)c2)cc1	-0.07	0.022	2	i	4

Compound activity deposited in PubChem BioAssay by several laboratories.
